NadD block: NadD (S. aureus) enzyme inhibition | inhibition, % at 20 µM | 360,000 compounds, 0.78% hits | AID 602399 | purified NadD enzyme, colorimetric absorbance read-out; in the data active = inhibition above about 26%
MsrA inhibitor: inhibitors of bovine MsrA. purified bovine MsrA, absorbance read-out. inhibition, % at 15.5 µM. 360,000 compounds, 0.75% hits. AID 651718; in the data active = inhibition above about 4.5%;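 also: 0% = vehicle wells with enzyme and 100% = reference inhibitor wells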
bovine MsrA act: activates bovine MsrA enzyme; purified bovine MsrA, absorbance read-out; activation, % at 10.6 µM; 360,000 compounds, 0.3% hits; AID 602163; in the data active = activation above about 7.5%;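 also: 0% = vehicle and 100% = reference activator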
GalR3 antagonist: human GalR3 antagonism | inhibition, % at 3 µM | HEK293 GalR3-CNG cAMP membrane potential fluorescence; galR3 body fused to GalR1 C-terminus | O60755 | AID 651719 | 360,000 compounds, 0.44% hits;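 active = inhibition above the screen-wide average plus 3 SD, cut at about 13% in these data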;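 also: forskolin and galanin both at EC90 stimulate the cells; cAMP rise reported by CNG channel membrane potential dye signal; 0% = forskolin plus galanin with DMSO and 100% = forskolin alone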
NR2E3 ag-1: NR2E3 (human) agonism. GST-NR2E3/biotin-RetCOR TR-FRET, 1536-well. Q9Y5X4. AID 2300. inhibition of corepressor binding, % at 4.78 µM. 320,000 compounds, 0.12% hits;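 active = percent inhibition above the cutoff of mean plus 3 SD of all tested compounds, set per screening campaign, cut at about 20% in these data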;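 also: 0% = DMSO wells and 100% = biotin wells as full block of FRET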
Target sequence (Q9Y5X4 whole entry, looked up): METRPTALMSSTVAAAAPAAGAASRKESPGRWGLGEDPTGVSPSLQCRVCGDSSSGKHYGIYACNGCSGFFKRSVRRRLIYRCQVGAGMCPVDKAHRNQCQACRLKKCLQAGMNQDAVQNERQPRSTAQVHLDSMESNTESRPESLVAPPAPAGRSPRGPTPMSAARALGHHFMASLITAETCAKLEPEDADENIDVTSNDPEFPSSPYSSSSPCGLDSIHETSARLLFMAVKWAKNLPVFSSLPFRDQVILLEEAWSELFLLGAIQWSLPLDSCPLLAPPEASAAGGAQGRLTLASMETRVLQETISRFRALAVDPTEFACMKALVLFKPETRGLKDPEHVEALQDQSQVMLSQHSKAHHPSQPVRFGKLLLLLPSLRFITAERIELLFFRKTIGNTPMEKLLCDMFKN
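System: GST-tagged NR2E3 plus biotinylated RetCOR corepressor; Buffer or medium: pH 7.5 Tris-based buffer; Probe or stimulus: RetCOR corepressor, biotinylated, 7 nM; Doses: compound at 4.8 µM, single dose; Schedule: 5 h incubation at 4 °C; Technique: time-resolved FRET; Evaluation: percent inhibition of TR-FRET ratio; Replication: one well per compound, singlicate testing.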
NR2E3 ag-2: activates human NR2E3 receptor | CHO-S Gal4-NCOR/VP16-NR2E3 two-hybrid, luciferase | inhibition of corepressor binding, % at 3.98 µM | 360,000 compounds, 0.35% hits | Q9Y5X4;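 active = inhibition above the mean of all tested compounds plus 3 SD, cut at about 70% in these data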;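 also: 0% = DMSO with NR2E3 transfected cells and 100% = cells lacking NR2E3 construct; higher means lower luciferase signal from less NR2E3 corepressor binding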
Numbers without * were called inactive; / = no result shown. The list is not random: actives were taken first. Their share in the collection is about 2.5%.

SMILES	NadD block	MsrA inhibitor	bovine MsrA act	GalR3 antagonist	NR2E3 ag-1	NR2E3 ag-2
CC(/C=C\C=C\c1ccccc1)=N\NC(=O)c1cncc(Br)c1	8	2	-3	-3	2	3
COc1ccc(-n2c(NC(=O)c3ccco3)c(C#N)c3nc4ccccc4nc32)cc1	6	2	-9	-3	9	2
CC(C)(C)NC(=O)C1CCCN(S(=O)(=O)c2ccc(-n3cnnn3)cc2)C1 (stereo unspecified)	3	-1	-2	-7	3	1
N#CC1=C(N)SC(N)=C(C#N)C1c1cccc(O)c1	-1	2	-4	60*	6	-12
Cc1ccc(C(=O)NC2CCN(CC(=O)Nc3c(C)cc(C)cc3C)CC2)cc1	-3	0	-3	-8	0	-18
Cc1ccc(C(C)C)c(OCc2ccc(C(=O)N/N=C/c3ccc(O)cc3O)cc2)c1	14	1	-7	23*	0	-36
CCCCCCn1c(=O)n2n(c1=O)[C@@H]1CN(S(=O)(=O)c3ccc(C)cc3)C[C@]1(O)[C@@H](OC(=O)NC1CC1)C2	-4	0	-3	-6	/	-17
CCN(c1ccc(OC)cc1)S(=O)(=O)c1nnc(NC(=O)c2ccco2)s1	3	4.6*	1	0	-1	-5
O=C(Nc1ccc(NC(=O)c2ccc(Cl)cc2Cl)cc1)c1ccc2c(c1)OCO2	3	-2	-3	-7	2	5
COc1ccc(-n2c(=O)c3c4c(sc3n(Cc3cccc(F)c3)c2=O)CN(C(C)=O)CC4)c(OC)c1	/	/	/	/	-1	/
CCCCn1c(N)c(N(CC)C(=O)CSc2nnc(-c3ccco3)n2CC)c(=O)[nH]c1=O	5	-1	-3	-1	3	-21
Cc1cc(Cl)ccc1OCC(=O)NCc1ccncc1	-2	-1	-2	-5	3	-31
Cc1[nH][nH]c(=O)c1C=Nc1ccc(C(F)(F)F)cc1	-4	-2	-1	2	2	-30
O=C1COc2ccc(S(=O)(=O)N3CCCC3)cc2N1	-2	-1	-2	-6	-1	-35
Cc1nc(SCc2nc3ccccc3[nH]2)c2oc3ccccc3c2n1	6	0	1	1	-1	18
Cc1onc(-c2ccccc2)c1C(=O)N/N=C/C=C/c1ccccc1	0	3	-3	-6	-2	-4
COc1cc(/C=C2\C(=N)N3N=C(S(C)(=O)=O)SC3=NC2=O)ccc1OCCOc1ccc(C)cc1	33*	2	-2	-10	3	-16
COc1ccc(Cl)cc1NC(=O)COC(=O)c1cc(NS(=O)(=O)c2cccs2)ccc1O	33*	1	-2	1	1	6
Cn1c(=O)[nH]c2ncccc21	3	1	-8	-5	4	7
CC(=O)c1ccc(N2CCN(C(=O)c3ccc4c(=O)n(-c5ccccc5)c(=O)[nH]c4c3)CC2)cc1	11	4.6*	-9	-7	0	15
CC(=O)c1c(C)oc2c1C(=O)c1ccccc1C2=O	-4	0	2	-2	-3	-22
COc1ccc(NC2=Nc3ccccc3N3C2=Nc2c(c(C)nn2-c2ccc(C)cc2)C3c2cccnc2)cc1 (stereo unspecified)	17	0	0	-6	2	-9
CCN(CC)CCCN1C(=O)C(O)=C(C(=O)c2cc3cccc(OC)c3o2)C1c1ccncc1 (stereo unspecified)	3	4.8*	-4	-4	11	-18
COc1ccccc1N1CCN(C(=O)c2ccc(Br)s2)CC1	3	-1	-2	-7	1	-36
CC(C)(C)c1ccc(/C=C(\c2nc3ccccc3[nH]2)S(=O)(=O)c2ccccc2)cc1	6	/	-3	/	1	81*
SMILES	NadD block	MsrA inhibitor	bovine MsrA act	GalR3 antagonist	NR2E3 ag-1	NR2E3 ag-2
Cc1ccc(OCCCC(=O)N(C)CC(=O)Nc2ccccc2Br)cc1	-2	-1	-1	-4	-1	3
Cc1c(Cc2ccccc2)sc(/N=C/c2c(O)ccc3ccccc23)c1C(N)=O	36*	/	-1	/	-1	1
Cc1ccc(-c2nn(-c3ccccc3)cc2/C=C2\SC(=S)N(CC(=O)O)C2=O)cc1	41*	3	-3	0	0	-14
CCOC(=O)c1nn(-c2ccc3c(c2)OCO3)cc1O	-2	5.9*	3	1	-6	-128
CC1CCCN(S(=O)(=O)c2ccc(C(=O)Nc3ccccc3-c3nc4ccccc4[nH]3)cc2)C1 (stereo unspecified)	5	0	0	-10	3	15
CC(=O)[C@@]1(O)Cc2c(O)c3c(c(O)c2[C@H](O[C@H]2C[C@H](N)[C@H](O)[C@H](C)O2)C1)C(=O)c1ccccc1C3=O	-6	4.6*	1	-6	/	14
Cc1ccc(OCC(=O)N/N=C/c2cccn2C)cc1	-4	2	0	-3	0	-33
CN(C)c1ccc(C=Nc2ccccc2C(N)=O)cc1	0	5.6*	-4	-5	-6	-82
N#Cc1c(-c2ccc(Cl)cc2)n(O)c2ccccc12	-4	/	-5	/	/	98*
Cc1ccccc1OCC(O)Cn1c(N2CCN(c3ccccc3)CC2)nc2c1c(=O)[nH]c(=O)n2C (stereo unspecified)	10	0	-3	7	0	-5
NNC(=O)/C=C/c1ccc(Cl)cc1Cl	2	0	-9	-3	0	-7
Cc1sc(-n2cccc2)c(C(=O)O)c1C	6	-1	-7	0	3	12
COc1ccc(OCc2nnc(SCC(=O)Nc3cccc(Cl)c3)o2)cc1	-10	0	-6	-9	-5	-11
O=C(NCc1cccc(F)c1)c1cccc2c1C(=O)c1ccc(N3CCC(Cc4ccccc4)CC3)cc1S2(=O)=O	21	/	-1	/	/	-1
CCN1CCN(CC(O)COC(C)C)CC1 (stereo unspecified)	-3	-1	15*	-5	4	3
COc1ccc(N(CC(C)C)S(=O)(=O)c2nnc(NC(=O)c3ccco3)s2)cc1	13	5.3*	-8	-1	2	-11
Cc1ccc(S(=O)(=O)/N=C2\C=C(NS(=O)(=O)c3ccccc3)C(=O)c3ccccc32)c(C)c1	32*	-1	-8	1	/	-1
N#Cc1c(N2CCCC(O)C2)nc(N)c2c(N)nc3c(c12)CC(=O)N3C12CC3CC(CC(C3)C1)C2 (stereo unspecified)	57*	2	0	-2	3	6
O=C1N=C(N2CCN(c3cccc4ccccc34)CC2)S/C1=C/c1cccs1	28*	1	-13	-2	8	4
Cc1cc(-c2csc(NCc3ccccc3)n2)c(C)n1C	42*	/	-3	/	/	-37
Cc1ccc([N+](=O)[O-])cc1-c1[nH]c(-c2ccc(O)c(O)c2)nc1-c1ccccc1	31*	0	-11	-5	0	-17

Bioassay records (PubChem BioAssay)
